Source: the array DNA melting data of Ke et al. (doi:10.1101/2024.01.08.574731)

What was measured:
[1] = folding enthalpy; higher = less favourable; fluorescence melt of hairpins on a sequencing array, two-state fit; conditions: sodium 0.088 M
In short: (§1)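 Folding enthalpy and melting temperature were estimated with bootstrapped two-state fits and combined across four replicates by inverse-variance weighting, with fitted temperatures raised by 9.35 °C to match UV melts. The data were Cy3 fluorescence of library hairpins, with annealed Cy3 and quencher oligos, on a sequenced MiSeq flow cell in 50 mM Na-HEPES pH 8.0, 25 mM NaCl, imaged in 2.5 °C steps up to 60 °C and normalised to pre-quench Cy3 and control constructs.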

[2] = melting temperature; fluorescence melt of hairpins on a sequencing array, two-state fit, raised by 9.35 °C to match UV melts; conditions: sodium 0.088 M
In short: as §1

Row | Sequence | folding enthalpy [1] [kcal/mol] | Tm [2] [°C]
1 | CTGAGGAAACTCAG (((((....))))) | -20.1 | 47.1
2 | GATCCGTCCGCGGATC ((((((....)))))) | -36.7 | 61
3 | GATCAATTGATTGATC ((((((....)))))) | -36.5 | 47.2
4 | GTTATACGAAAGTACAAC (((.(((....))).))) | -17.4 | 33.2
5 | GAGGATGGAAACATCCTC (((((((....))))))) | -49.6 | 61.3
6 | GATCTTTGTCAAGATC ((((((....)))))) | -33 | 39.9
7 | GTCGTTGGAAACAACGGC (.(((((....))))).) | -39.6 | 55.1
8 | GTTTTTGGAAACGAAAAC (((((.(....).))))) | -31.3 | 40.4
9 | CGTACGGAAACGTCTACG ((((((....)))..))) | -14.7 | 30.7
10 | GGCGACGAAAGTCTGGCC ((((((....)))..))) | -23.3 | 53.7
11 | GATCCGTTTCCGGATC ((((((....)))))) | -41.2 | 58.9
12 | GCACCGCGAAAGCGTGGC ((..(((....)))..)) | -16.5 | 56.1
13 | GATATCGGAAACGATGTC ((.((((....)))).)) | -30.7 | 46.7
14 | GGCCATCGAAAGATTGCC (((.(((....))).))) | -26.3 | 49.3
15 | GGCACACCGAAAGGTGCC (((..(((....)))))) | -14.3 | 52.8
16 | GGGACCGAAAGGTGCCCC ((((((....)))..))) | -13.5 | 57.6
17 | GGGTGTCCGAAAGGACCC (((..(((....)))))) | -14 | 55
18 | GTCTACGAAAGTATAGAC ((((((....)))..))) | -24.4 | 36.2
19 | GTATCCCCGAAAGGGTAC (((..(((....)))))) | -14.8 | 35.5
20 | GGTGCAGGAAACCGCACC (((((.(....).))))) | -45.1 | 57
21 | GATCGTCCCTACGATC ((((((....)))))) | -43.9 | 55
22 | GGAGCTACGAAAGTATCC (((..(((....)))))) | -5.61 | 19.7
23 | GGGTCTCGAAAGAGCCCC (((.(((....))).))) | -37.9 | 57.4

Row | Sequence | folding enthalpy [1] [kcal/mol] | Tm [2] [°C]
24 | GGCTCGCCGAAAGGCGCC (((..(((....)))))) | -6.98 | 35.7
25 | GCCTAAGGAAACTCAGGC ((((.((....)).)))) | -31.3 | 35.6
26 | GCGAAGGGAAACCTTCAC (.(((((....))))).) | -18.1 | 38.6
27 | GGTGATGCGAAAGCAACC (((..(((....)))))) | -13.7 | 36.9
28 | GTCTACGAAAGTAATGAC ((((((....)))..))) | -17.6 | 30.7
29 | GTTAGCGAAAGCTGAAC ((((((....))).))) | -13.2 | 38.4
30 | TCATCGAAAGATGA (((((....))))) | -22.9 | 49.7
31 | GCCCTCTCGAAAGAGGGC (((..(((....)))))) | -40.5 | 68.1
32 | GCTCTGCGAAAGCTGAGC ((((.((....)).)))) | -41.2 | 68.3
33 | GCAGAACGAAAGTTATGC (((.(((....))).))) | -39.3 | 55.4
34 | CGCGGAAGAGTCCGCG ((((((....)))))) | -36 | 62.6
35 | GATCCCTCAAGGGATC ((((((....)))))) | -40 | 60.9
36 | GCGTCCCTACGC ((((....)))) | -23.2 | 53.7
37 | GATCGGCAGCCCGATC ((((((....)))))) | -36.1 | 54.9
38 | GATTGCGGAAACGTGATC (((..((....))..))) | -30.6 | 40.7
39 | GATCTATCGTTAGATC ((((((....)))))) | -19.4 | 37.8
40 | GGGAGTGAAAACTCCC ((((((....)))))) | -34.1 | 65.2
41 | GATCGTGTGTACGATC ((((((....)))))) | -40.9 | 54.7
42 | GCCACGCGAAAGCGGTGC ((..(((....)))..)) | -13.3 | 50.1
43 | GGTTGGGGAAACCCGATC (.(.(((....))).).) | -21.6 | 34.4
44 | GATCTGATGCCAGATC ((((((....)))))) | -33.4 | 47.5
45 | GCTCGCCGAAAGGCAAGC (((.(((....))).))) | -29.1 | 54.7
46 | GTAGGCGGAAACGTCTAC ((((.((....)).)))) | -39.1 | 53.1
